These results are taken from ChEMBL document CHEMBL2396655, “Design, synthesis, and biological evaluation of (E)-N-aryl-2-arylethenesulfonamide analogues as potent and orally bioavailable microtubule-targeted anticancer agents” (J Med Chem, 2013).

Calls of active or inactive are those of the source. No cut-off for these calls is given here.

One series has as its system K562. The series can be described thus: Cytotoxicity against human K562 cells after 96 hrs by trypan blue exclusion assay. The format is functional, cell-based. Put shortly:
(§1)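 Cells were grown in DMEM or RPMI with 10% FBS and plated at 2.5×10⁴ cells/well in 12-well dishes. Compounds were added 24 h later at various concentrations. After 96 h, viable cells were counted by trypan blue exclusion from duplicate wells. Results are the mean of two independent experiments.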

For series [1], the system named is DU-145. The series can be described thus: Cell cycle arrest in human DU145 cells assessed as accumulation at G2/M phase at 0.005 uM after 24 hrs by propidium iodide staining-based FACS flow cytometric analysis. The format is functional. Put shortly: (§2)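 DU145 cells were plated at 1.0×10⁶ per dish in DMEM/10% FBS and treated 24 h later with increasing concentrations. After 24 h, attached and floating cells were pooled and fixed in ice-cold 70% ethanol for at least 24 h. Cells were stained with propidium iodide (50 μg/mL) plus RNase A for 30 min at 37 °C, then read on a FACScan with cell-cycle modelling.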

In a further series the test system is 2008. The series can be described thus: Growth inhibition of human 2008 cells. The format is functional.
The test system of series [2] is DU-145. The series can be described thus: Induction of apoptosis in human DU145 cells assessed as caspase activation at 10 to 20 nM after 24 to 72 hrs by Western blotting analysis. The format is functional, cell-based.
The next series relates to NCI-H417. The series can be described thus: Cytotoxicity against human NCI-N417 cells after 96 hrs by trypan blue exclusion assay. The format is functional. The following applies: NCI-H417, 96 h. The method, boiled down:
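Cells grown in DMEM or RPMI with 10% FBS and 1 unit/mL penicillin-streptomycin, seeded in 12-well dishes at 2.5 ×10⁴ cells/mL/well. Compound added 24 h later at various concentrations. Viable cells counted by trypan blue exclusion from duplicate wells after 96 h. Value taken from dose-response curves of two independent experiments.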

A further series concerns BT-474. As to the kind of experiment: Cytotoxicity against human BT474 cells after 96 hrs by trypan blue exclusion assay. The format is functional. To be noted: BT-474, 96 h. Put shortly:
as §1

A short description of series [3]: Cytotoxicity against human HepG2 cells after 4 hrs by Alamar Blue assay. The format is cell-based. The following applies: read-out: LD50.
The test system of series [4] is Mus musculus. The series can be described thus: Toxicity in NCR-nu/nu mouse assessed as reduction in body weight at 20 mg/kg, ip treated 3 times a week for 2 weeks measured on alternate days for 14 days. More on the design: dose 20 mg/kg, route intraperitoneal. The format is organism-based. The following applies: in vivo, 336 h. Put shortly:
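Female athymic NCr-nu/nu mice bearing subcutaneous BT20 hind-leg tumors (~100–150 mm³) were given 20 mg/kg IP in DMSO (0.1 mL), 3 times a week for 2 weeks (N=8; vehicle N=7).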

In a further series the test system is MDCK. As to the kind of experiment: Apparent permeability from apical to basolateral side in MDCK cells expressing MDR-1 at 10 uM after 90 mins by LC-MS/MS analysis. The format is ADME, cell-based, Canis lupus familiaris. To be noted: dog, 1.5 h. The method, boiled down: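 MDCK-MDR1 (Pgp-expressing) monolayers were used 3–4 days post-seeding, only if TEER exceeded 1000 Ω·cm² before and after the run. Compound starting concentration was 10 μM. Transport was measured A→B and B→A over 90 min and quantified by LC/MS/MS. Apparent permeabilities gave the efflux ratio.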

In series [5] the target is T1, Tubulin (Homo sapiens) (UniProt P68371+Q9H4B7+P0DPH7+P68366+Q13509+Q71U36+P04350+Q3ZCM7+P07437+P68363+Q9BQE3+Q6PEY2+Q13885+Q9BVA1+Q9BUF5). As to the kind of experiment: Inhibition of tubulin polymerization in human DU145 cells after 24 hrs by Western blotting analysis. The following applies: DU-145. The format is cell-based.
Series [6] deals with Mus musculus. As to the kind of experiment: Volume of distribution at steady state in ICR mouse at 5 mg/kg, iv by LC-MS/MS analysis. Further details: dose 5 mg/kg, route intravenous. The following applies: in vivo. The format is ADME, organism-based. Put shortly:
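Male ICR mice, 6–8 weeks old (N=3 per group), with a carotid artery cannula implanted one day before dosing. Dosed at 5 mg/kg in NMP:PEG300:water (1:4:5) as an IV bolus or by oral gavage. Blood drawn at 2–360 min; plasma protein-precipitated with acetonitrile containing internal standard, assayed by LC/MS/MS; noncompartmental analysis.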

In series [7] the test system is DU-145. As to the kind of experiment: Induction of apoptosis in human DU145 cells assessed as increase in PARP cleavage at 10 to 20 nM after 24 to 72 hrs by Western blotting analysis. The format is functional, cell-based. Put shortly:
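DU145 cells were plated at 1.0×10⁶ per plate and treated 24 h later with DMSO or increasing concentrations, then harvested at set time points. Cells were lysed in 0.1% Triton X-100 buffer with protease inhibitors. Equal protein was run on 10% SDS-PAGE, blotted with anti-PARP and detected with IRDye 800 secondary on Odyssey.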

Another series deals with Plasma. The series can be described thus: Plasma protein binding in dog at 10 to 50 uM by equilibrium dialysis. The format is ADME, cell-free, Canis lupus familiaris.
The nature of series [8]: Growth inhibition of multidrug-resistant human MES-SA/Dx5 cells. The format is functional.
Series [9] deals with Mus musculus. The series can be described thus: Clearance in ICR mouse at 5 mg/kg, iv by LC-MS/MS analysis. The format is ADME, organism-based. More on the design: dose 5 mg/kg, route intravenous. The following applies: in vivo. Put shortly: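 Male ICR mice, 6–8 weeks old, N=3 per group. Single 5 mg/kg dose in NMP:PEG300:water (1:4:5 v/v), given as IV bolus or oral gavage. Serial arterial blood was drawn through a carotid cannula at 2–360 min. Plasma was protein-precipitated with acetonitrile containing internal standard and assayed by LC/MS/MS. Parameters were derived by noncompartmental analysis.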

The next series deals with Tubulin (Sus scrofa) (UniProt P02554+P02550). As to the kind of experiment: Competitive binding affinity to pig brain tubulin paclitaxel binding site at 0.1 to 100 uM after 1 hr by mass spectrophotometric analysis in presence of paclitaxel and GTP. Put shortly: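 Porcine brain tubulin (1.0 mg/mL) in PIPES 80 mM, MgCl₂ 2 mM, EGTA 0.5 mM, pH 6.9, at 37 °C. […] Competitor was 0.1–100 μM for 1 h. Unbound ligand in the 30 kDa ultrafiltrate was measured by MS. Runs were in triplicate; IC50 came from a Hill fit.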

Series [10] can be described thus: Cytotoxicity against human Caco2 cells after 1 hr by Alamar Blue assay. The format is cell-based. The following applies: Caco-2 cells, read-out: LD50.
The test system of series [11] is DU-145. As to the kind of experiment: Mitotoic arrest in human DU145 cells assessed as rosette of condensed DNA without mitotic spindle at 25 nM after 24 hrs by FITC and propidium iodide staining-based confocal laser microscopic analysis. The format is functional, cell-based. Put shortly: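 DU145 cells grown on glass coverslips, exposed to 0.025 μM for 24 h, fixed in 4% paraformaldehyde, permeabilized in PBS with 10% FBS/0.1% Triton X-100, stained with FITC-conjugated anti-α-tubulin (DM1A, 1 h, 37 °C) and propidium iodide (1 μg/mL, 5 min), then imaged by confocal microscopy (60× objective, XYZ-sectioning); DMSO-treated cells as vehicle.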

For a further series, the system named is MES-SA. The series can be described thus: Resistance factor, ratio of GI50 for multidrug-resistant human MES-SA/Dx5 cells to GI50 for human MES-SA cells. The format is functional.
Series [12] has as its system DU-145. The series can be described thus: Cell cycle arrest in human DU145 cells assessed as accumulation at G2/M phase after 24 hrs by propidium iodide staining-based FACS flow cytometric analysis. The format is functional. Put shortly: as §2
Series [13] concerns the target T1, Tubulin (Homo sapiens). The series can be described thus: Inhibition of tubulin polymerization in human DU145 cells at 10 to 50 nM pretreated with paclitaxel for 24 hrs followed by compound treatment for 4 hrs by Western blotting analysis. The format is cell-based. To be noted: DU-145. The method, boiled down: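 DU145 cells were plated at 1.0×10⁴/well and treated for 24 h. Alternatively, cells were pretreated with paclitaxel for 24 h, then exposed to compound for 4 h. Cells were lysed in hypotonic buffer (1 mM MgCl₂, 2 mM EGTA, Tris pH 6.6, 0.5% NP40, protease inhibitors) and spun 10 min at 14,000 rpm. Pellet (polymerized) and supernatant (soluble) fractions were blotted for α-tubulin.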

Consider `COc1cc(OC)c(/C=C/S(=O)(=O)Nc2ccc(OC)c(N)c2)c(OC)c1`, for which the Activity entry with K562 is “Dose-dependent effect”; in the series with Mus musculus [4], “Non-toxic”; in the series on DU-145 [12] it was “Dose-dependent effect”. Further, the GI50 was determined as 0.003 µM in the series on K562 (K562, 96 h); 0.006 µM with 2008; 0.004 µM in the series on NCI-H417; 0.01 µM in the series with BT-474; 0.01 µM in series [8]. In the series with K562 (K562, 96 h), this compound yielded an IC50 of 0.003 µM. Also, the result in the series with DU-145 [1], in the series on DU-145 [2], with DU-145 [7] and in the series with DU-145 [11] was Active. The CC50 at 4 h in series [3] is greater than 1000 µM. The Papp with MDCK worked out at 91 nm/s. Also, the inhibition result at Tubulin (Homo sapiens) [5] is “Dose-dependent effect”. The volume of distribution (Vdss) with Mus musculus [6] stood at 2.13 L/kg. Further, the PPB in the series with Plasma was determined as 98.48%. The CL in the series with Mus musculus [9] was 2.48 L/h/kg. The result on Tubulin (Sus scrofa) was inactive. In addition, the CC50 at 1 h in [10] is greater than 1000 µM. In addition, the RatioGI50 in the series on MES-SA came to 1.6. The inhibition result on Tubulin (Homo sapiens) [13] was “Active”.
